One assay concerns the target Vasopressin V2 receptor (Homo sapiens, UniProt P30518). Description: Effective concentration for human Vasopressin V2 receptor. The essentials:
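293 cells in phenol red-free DMEM with penicillin and 10% foetal calf serum were dual-transfected with V2 receptor and CRE-luciferase constructs, then grown 24 h at 37°C/5% CO2 before and after plating. Compounds came from 10 mM DMSO stocks (0.1% DMSO final). Luciferase was measured after 5 h at 37°C. EC50 from a 4-parameter logistic fit; mean ± SD (n≥3), or mean ± range where n=2.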

The next assay addresses T1, Oxytocin receptor (Homo sapiens, UniProt P30559).
T1 sequence (P30559 whole entry): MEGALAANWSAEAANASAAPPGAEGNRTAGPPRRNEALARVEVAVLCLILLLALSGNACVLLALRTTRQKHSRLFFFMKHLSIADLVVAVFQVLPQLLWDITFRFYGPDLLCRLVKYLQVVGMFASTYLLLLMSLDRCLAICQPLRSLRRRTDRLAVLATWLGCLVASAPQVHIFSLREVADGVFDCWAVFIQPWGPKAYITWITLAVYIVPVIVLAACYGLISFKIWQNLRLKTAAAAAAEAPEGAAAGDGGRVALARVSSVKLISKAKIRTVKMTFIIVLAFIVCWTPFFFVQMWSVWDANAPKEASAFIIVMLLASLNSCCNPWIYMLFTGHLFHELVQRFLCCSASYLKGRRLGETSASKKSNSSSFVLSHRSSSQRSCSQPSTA
Description: Effective concentration for human Oxytocin receptor. A digest of the protocol:
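CHO cells kept in phenol red-free DMEM with penicillin and 10% foetal calf serum, dual-transfected with human OT receptor and NFAT-luciferase constructs, then grown 24 h at 37°C/5% CO2 before and after plating. Compounds were diluted from 10 mM DMSO stocks (0.1% DMSO final). Luciferase was read after 5 h at 37°C. EC50 came from a 4-parameter logistic fit; mean ± SD (n≥3), or mean ± range where n=2.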

Assay [1] concerns the target Oxytocin receptor (Homo sapiens) (UniProt P30559). Description: Agonist activity against Oxytocin receptor relative to oxytocin at 3 uM.

Each structure is given as a SMILES string. A value given as a limit tells only on which side of the number the result lay.

The source of these data is ChEMBL document CHEMBL1137196, “Non-peptide oxytocin agonists” (Bioorg Med Chem Lett, 2004).

Chain of Vasopressin V2 receptor (P30518 whole entry): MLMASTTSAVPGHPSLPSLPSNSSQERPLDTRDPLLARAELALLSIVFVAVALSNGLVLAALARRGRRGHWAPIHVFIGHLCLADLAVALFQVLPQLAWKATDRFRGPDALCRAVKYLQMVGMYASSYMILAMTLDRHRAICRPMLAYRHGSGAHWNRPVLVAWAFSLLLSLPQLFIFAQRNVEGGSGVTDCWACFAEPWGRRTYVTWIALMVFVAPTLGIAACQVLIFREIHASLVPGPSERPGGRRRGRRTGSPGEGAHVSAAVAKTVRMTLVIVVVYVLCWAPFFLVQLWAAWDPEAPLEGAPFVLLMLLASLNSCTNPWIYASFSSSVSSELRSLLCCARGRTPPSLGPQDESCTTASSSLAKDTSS

Consider `CO[C@@H]1C[C@@H](C(=O)NCCc2ccccn2)N(C(=O)NCc2ccc(C(=O)N3CCCCc4sccc43)cc2Cl)C1`, for which the EC50 at Vasopressin V2 receptor turned out to be 570 nM; on Oxytocin receptor, 1500 nM.
Regarding `Cc1cc(C(=O)N2CCCCc3sccc32)ccc1CNC(=O)N1CCC[C@H]1C(=S)N1CCCN(C)CC1`, the EC50 worked out at 890 nM at Vasopressin V2 receptor and 640 nM at Oxytocin receptor.
`Cc1ccn(-c2ccc(C(=O)N3Cc4cccn4Cc4ccccc43)c(Cl)c2)n1` had a Relativity in assay [1] of less than 10%.
Regarding `CO[C@@H]1C[C@@H](C(=O)N2CCCN(C)CC2)N(C(=O)NCc2ccc(C(=O)N3CCCCc4sccc43)cc2Cl)C1`, the EC50 on Vasopressin V2 receptor was determined as 1300 nM; at Oxytocin receptor it was 2800 nM.
On the same counts, the results for `CO[C@@H]1C[C@@H](C(=O)N2CCC(N3CCCCC3)CC2)N(C(=O)NCc2ccc(C(=O)N3CCCCc4sccc43)cc2Cl)C1` are 1200 nM and 2200 nM.
On the same counts, the results for `CO[C@@H]1C[C@@H](C(=O)N2CCC(N3CCCC3)CC2)N(C(=O)NCc2ccc(C(=O)N3CCCCc4sccc43)cc2Cl)C1` are 1100 nM and 2300 nM.
On the same counts, the results for `CO[C@@H]1C[C@@H](C(=S)N2CCCN(C)CC2)N(C(=O)NCc2ccc(C(=O)N3CCCCc4sccc43)cc2Cl)C1` are 230 nM and 430 nM.
`CC(C)NC(=O)C[C@H]1CCCN(C(=O)c2ccc(N3CCCC3)cc2Cl)c2ccccc21` returned a Relativity in assay [1] of less than 10%.
On the same count and under the same terms, for `Cc1cc(C(=O)N2CCCCc3ccccc32)ccc1CNC(=O)NCC(=O)N(C)C` the value was 33%.
On to `Cc1cc(C(=O)N2Cc3cnn(C)c3Nc3ccccc32)ccc1CNC(=O)N1CCC[C@H]1C(=S)N1CCCN(C)CC1`, for which the figures for the EC50 on Vasopressin V2 receptor and on Oxytocin receptor were 850 nM and 33 nM, respectively.
For `CO[C@@H]1C[C@@H](C(=O)NCCN(C)C)N(C(=O)NCc2ccc(C(=O)N3CCCCc4sccc43)cc2Cl)C1`, in that order: 1800 nM and greater than 10000 nM.
Turning to `CN1CCCN(C(=S)[C@@H]2CCCN2C(=O)NCc2ccc(C(=O)N3CCCCc4sccc43)cc2Cl)CC1`, the EC50 was 1800 nM on Vasopressin V2 receptor and 810 nM at Oxytocin receptor.
On the same counts, the results for `CO[C@@H]1C[C@@H](C(=S)N2CCC(N3CCCC3)CC2)N(C(=O)NCc2ccc(C(=O)N3CCCCc4sccc43)cc2Cl)C1` are 100 nM and 480 nM.
For `CO[C@@H]1C[C@@H](C(=S)NCCc2ccccn2)N(C(=O)NCc2ccc(C(=O)N3CCCCc4sccc43)cc2Cl)C1`, in that order: 200 nM and 470 nM.

The EC50 is the midpoint of the concentration-response curve.
